What was measured:
EHMT2/G9a = molecular target: T1, EHMT2/G9a (Homo sapiens, UniProt Q96KQ7); test: HMT selectivity assay; assay type: biochemical
T1 sequence (Q96KQ7 1-1210): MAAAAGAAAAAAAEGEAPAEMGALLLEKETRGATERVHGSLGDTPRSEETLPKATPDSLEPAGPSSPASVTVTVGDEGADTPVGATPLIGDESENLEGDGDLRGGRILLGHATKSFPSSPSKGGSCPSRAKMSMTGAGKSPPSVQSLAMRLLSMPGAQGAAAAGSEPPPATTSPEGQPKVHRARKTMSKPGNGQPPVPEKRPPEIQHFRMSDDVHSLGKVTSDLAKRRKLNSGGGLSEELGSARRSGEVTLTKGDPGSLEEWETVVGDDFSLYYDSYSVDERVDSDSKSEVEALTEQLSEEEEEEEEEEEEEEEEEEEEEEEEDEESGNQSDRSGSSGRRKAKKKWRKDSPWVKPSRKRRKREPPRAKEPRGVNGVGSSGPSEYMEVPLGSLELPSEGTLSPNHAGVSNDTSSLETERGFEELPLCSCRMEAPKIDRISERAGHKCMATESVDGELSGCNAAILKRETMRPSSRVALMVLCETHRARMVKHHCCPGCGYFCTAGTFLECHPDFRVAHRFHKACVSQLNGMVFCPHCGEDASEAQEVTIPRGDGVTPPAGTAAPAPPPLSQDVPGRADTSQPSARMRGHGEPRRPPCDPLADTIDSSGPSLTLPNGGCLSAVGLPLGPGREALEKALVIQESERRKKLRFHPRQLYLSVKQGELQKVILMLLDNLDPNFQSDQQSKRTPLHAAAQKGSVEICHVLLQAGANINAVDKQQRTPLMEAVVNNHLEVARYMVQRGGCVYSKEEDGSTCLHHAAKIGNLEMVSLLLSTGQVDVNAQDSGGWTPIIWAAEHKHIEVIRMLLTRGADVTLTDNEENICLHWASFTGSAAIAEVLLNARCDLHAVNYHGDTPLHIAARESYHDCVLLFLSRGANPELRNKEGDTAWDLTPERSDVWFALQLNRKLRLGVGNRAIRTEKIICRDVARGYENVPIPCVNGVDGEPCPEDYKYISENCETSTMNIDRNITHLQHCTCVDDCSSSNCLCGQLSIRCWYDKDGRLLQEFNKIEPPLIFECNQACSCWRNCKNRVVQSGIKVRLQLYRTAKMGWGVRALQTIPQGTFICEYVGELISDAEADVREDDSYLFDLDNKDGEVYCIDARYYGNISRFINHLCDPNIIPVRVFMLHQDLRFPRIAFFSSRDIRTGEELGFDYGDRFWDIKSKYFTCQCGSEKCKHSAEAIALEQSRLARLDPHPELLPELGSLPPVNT
Method in brief: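 Triplicate reactions, 1 h, room temperature. Guanidine HCl stop; Flashplate SPA counts. Activity relative to no-compound (100%) and no-enzyme (0%). IC50 over 100 nM–100 μM; Ki = IC50/2.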

PRMT3 = PRMT3 (Homo sapiens, UniProt O60678); test: HMT selectivity assay; assay type: biochemical
MLL1 complex = MLL1 complex (Homo sapiens, UniProt Q03164); test: HMT selectivity assay; assay type: biochemical
Method in brief: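 Triplicate, 1 h at room temperature. Quenched with 7.5 M guanidine HCl; tritium read by Flashplate SPA. Normalised to no-compound and no-enzyme wells. IC50 from 100 nM–100 μM; Ki = IC50/2.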

SETD8 = molecular target: T2, SETD8 (Homo sapiens, UniProt Q9NQR1); test: HMT selectivity assay; assay type: biochemical
T2 sequence (Q9NQR1 1-393): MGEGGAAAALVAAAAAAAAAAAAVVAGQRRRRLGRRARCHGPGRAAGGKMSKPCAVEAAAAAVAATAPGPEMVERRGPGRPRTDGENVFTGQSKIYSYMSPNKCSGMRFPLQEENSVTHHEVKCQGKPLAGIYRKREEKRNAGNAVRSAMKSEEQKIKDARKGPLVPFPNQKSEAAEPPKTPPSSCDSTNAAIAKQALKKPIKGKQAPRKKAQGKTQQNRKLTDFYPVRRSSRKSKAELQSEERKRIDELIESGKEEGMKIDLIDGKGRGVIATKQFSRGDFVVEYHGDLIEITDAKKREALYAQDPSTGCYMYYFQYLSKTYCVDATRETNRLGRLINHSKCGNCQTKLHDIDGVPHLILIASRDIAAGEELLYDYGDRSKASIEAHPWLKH
Method in brief: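 Triplicate, 1 h at room temperature. Guanidine HCl stop; Flashplate SPA CPM. No compound = 100%, no enzyme = 0%. IC50 over 100 nM–100 μM; Ki = IC50/2.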

EZH2 (PRC2 complex) = EZH2 (PRC2 complex) (Homo sapiens, UniProt Q15910); test: HMT selectivity assay; assay type: biochemical
Method in brief: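 Triplicate, 1 h at room temperature. Guanidine HCl quench, then Flashplate CPM. 100% = no compound; 0% = no enzyme. IC50 over 100 nM–100 μM; Ki = IC50/2.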

SUV39H2 = SUV39H2 (Homo sapiens, UniProt Q9H5I1); test: HMT selectivity assay; assay type: biochemical
Method in brief: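 Triplicate reactions, 1 h at room temperature. Quenched with 7.5 M guanidine HCl; read as Flashplate CPM. Normalised to no-compound and no-enzyme wells. IC50 from 100 nM–100 μM; Ki = IC50/2.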

SETD7 = molecular target: T3, SETD7 (Homo sapiens, UniProt Q8WTS6); test: HMT selectivity assay; assay type: biochemical
T3 sequence (Q8WTS6 1-366): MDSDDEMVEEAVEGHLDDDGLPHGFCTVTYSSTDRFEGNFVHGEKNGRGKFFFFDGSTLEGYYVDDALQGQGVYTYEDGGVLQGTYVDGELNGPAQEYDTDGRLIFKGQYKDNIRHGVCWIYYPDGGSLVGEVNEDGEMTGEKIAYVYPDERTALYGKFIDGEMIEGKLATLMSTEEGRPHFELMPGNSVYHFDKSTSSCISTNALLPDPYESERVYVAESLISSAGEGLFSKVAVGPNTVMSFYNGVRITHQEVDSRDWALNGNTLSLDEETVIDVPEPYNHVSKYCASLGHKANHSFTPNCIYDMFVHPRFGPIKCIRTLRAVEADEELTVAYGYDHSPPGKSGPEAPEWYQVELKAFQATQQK
Method in brief: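 Triplicate, room temperature, 1 h. Stopped with 7.5 M guanidine HCl; Flashplate CPM. Normalised to no-compound and no-enzyme controls. IC50 from 100 nM–100 μM; Ki = IC50/2.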

EHMT1/GLP = molecular target: T4, EHMT1/GLP (Homo sapiens, UniProt Q9H9B1); test: HMT selectivity assay; assay type: biochemical
T4 sequence (Q9H9B1 1-1298): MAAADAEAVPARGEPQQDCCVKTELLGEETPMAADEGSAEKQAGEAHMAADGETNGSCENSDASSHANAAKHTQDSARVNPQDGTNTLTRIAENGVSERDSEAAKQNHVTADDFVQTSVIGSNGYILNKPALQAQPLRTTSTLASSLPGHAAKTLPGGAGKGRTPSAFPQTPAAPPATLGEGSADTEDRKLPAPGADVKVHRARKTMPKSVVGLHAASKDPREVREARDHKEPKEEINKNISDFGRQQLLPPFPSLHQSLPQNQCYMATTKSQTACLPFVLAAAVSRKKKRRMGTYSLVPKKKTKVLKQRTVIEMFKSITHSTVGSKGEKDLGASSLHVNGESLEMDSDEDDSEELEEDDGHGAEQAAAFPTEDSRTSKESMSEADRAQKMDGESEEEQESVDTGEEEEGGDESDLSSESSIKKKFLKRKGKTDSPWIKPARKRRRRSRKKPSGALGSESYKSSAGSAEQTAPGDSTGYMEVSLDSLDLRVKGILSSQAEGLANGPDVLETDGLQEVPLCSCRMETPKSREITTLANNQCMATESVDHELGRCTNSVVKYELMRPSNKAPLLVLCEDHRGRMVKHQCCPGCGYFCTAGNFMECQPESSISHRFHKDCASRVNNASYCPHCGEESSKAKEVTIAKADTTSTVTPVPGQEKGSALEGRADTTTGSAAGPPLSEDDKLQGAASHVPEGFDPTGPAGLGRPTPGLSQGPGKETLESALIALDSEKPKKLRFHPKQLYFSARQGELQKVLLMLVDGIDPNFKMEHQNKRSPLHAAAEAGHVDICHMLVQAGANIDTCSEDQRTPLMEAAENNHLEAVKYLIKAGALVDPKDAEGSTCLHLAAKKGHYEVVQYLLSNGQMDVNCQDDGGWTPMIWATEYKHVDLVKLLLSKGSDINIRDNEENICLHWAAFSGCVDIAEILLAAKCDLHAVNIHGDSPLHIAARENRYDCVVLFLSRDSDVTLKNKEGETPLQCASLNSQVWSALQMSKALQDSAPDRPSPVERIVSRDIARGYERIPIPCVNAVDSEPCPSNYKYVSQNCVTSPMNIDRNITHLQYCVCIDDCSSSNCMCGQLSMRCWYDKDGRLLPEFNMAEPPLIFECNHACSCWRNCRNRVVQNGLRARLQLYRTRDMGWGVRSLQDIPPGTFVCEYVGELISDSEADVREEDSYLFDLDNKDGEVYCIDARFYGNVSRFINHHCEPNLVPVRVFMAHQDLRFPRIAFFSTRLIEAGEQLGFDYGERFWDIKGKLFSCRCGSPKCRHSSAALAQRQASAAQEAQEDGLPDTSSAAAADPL
Method in brief: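 Stopped with 7.5 M guanidine HCl, then Flashplate CPM. No compound = 100%, no enzyme = 0%. IC50 from 100 nM–100 μM; Ki = IC50/2.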

haspin catalytic domain = molecular target: T5, haspin catalytic domain (Homo sapiens, UniProt Q8TF76); test: Differential scanning fluorimetry on haspin catalytic domain; assay type: binding; conditions: 10 μM compound
T5 sequence (Q8TF76 484-798 limits assumed): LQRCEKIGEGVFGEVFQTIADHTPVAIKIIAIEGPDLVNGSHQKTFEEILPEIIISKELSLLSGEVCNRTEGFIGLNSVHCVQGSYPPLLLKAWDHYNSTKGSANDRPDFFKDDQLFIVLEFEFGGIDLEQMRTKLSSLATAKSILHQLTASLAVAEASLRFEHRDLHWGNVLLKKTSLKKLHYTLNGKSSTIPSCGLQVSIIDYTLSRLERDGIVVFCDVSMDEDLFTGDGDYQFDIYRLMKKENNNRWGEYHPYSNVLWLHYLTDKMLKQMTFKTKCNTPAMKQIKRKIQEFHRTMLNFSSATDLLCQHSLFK

PRMT5-MEP50 = PRMT5-MEP50 (Homo sapiens, UniProt O14744); test: HMT selectivity assay; assay type: biochemical
Sequence of PRMT5-MEP50 (O14744 whole entry): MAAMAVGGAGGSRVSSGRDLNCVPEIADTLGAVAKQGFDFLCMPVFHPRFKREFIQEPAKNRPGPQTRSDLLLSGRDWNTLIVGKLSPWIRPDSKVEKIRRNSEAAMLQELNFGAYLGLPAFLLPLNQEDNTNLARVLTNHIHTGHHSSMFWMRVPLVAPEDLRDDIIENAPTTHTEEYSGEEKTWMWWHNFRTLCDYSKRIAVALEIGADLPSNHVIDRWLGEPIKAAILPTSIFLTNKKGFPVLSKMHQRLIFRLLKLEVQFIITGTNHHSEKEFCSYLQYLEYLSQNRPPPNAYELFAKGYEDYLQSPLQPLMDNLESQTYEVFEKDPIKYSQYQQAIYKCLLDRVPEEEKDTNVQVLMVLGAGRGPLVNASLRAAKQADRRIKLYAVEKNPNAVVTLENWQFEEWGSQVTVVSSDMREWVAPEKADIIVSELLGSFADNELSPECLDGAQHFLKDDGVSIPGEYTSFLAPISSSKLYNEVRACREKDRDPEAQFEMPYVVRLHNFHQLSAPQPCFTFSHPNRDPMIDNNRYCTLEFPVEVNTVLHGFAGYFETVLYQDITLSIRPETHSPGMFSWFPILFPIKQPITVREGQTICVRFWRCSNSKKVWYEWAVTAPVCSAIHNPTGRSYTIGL
Sequence of PRMT5-MEP50 (Q9BQA1 whole entry partner): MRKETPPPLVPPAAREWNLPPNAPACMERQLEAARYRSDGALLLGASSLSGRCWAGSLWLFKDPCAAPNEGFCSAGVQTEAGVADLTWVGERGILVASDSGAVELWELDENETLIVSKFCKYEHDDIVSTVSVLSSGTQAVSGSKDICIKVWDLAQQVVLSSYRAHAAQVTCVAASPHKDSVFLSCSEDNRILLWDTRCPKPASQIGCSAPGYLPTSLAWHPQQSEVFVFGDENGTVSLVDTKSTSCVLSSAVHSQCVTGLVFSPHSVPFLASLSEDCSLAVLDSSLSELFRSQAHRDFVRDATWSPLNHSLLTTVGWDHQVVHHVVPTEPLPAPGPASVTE

Sequence of MLL1 complex (Q9UBL3 whole entry): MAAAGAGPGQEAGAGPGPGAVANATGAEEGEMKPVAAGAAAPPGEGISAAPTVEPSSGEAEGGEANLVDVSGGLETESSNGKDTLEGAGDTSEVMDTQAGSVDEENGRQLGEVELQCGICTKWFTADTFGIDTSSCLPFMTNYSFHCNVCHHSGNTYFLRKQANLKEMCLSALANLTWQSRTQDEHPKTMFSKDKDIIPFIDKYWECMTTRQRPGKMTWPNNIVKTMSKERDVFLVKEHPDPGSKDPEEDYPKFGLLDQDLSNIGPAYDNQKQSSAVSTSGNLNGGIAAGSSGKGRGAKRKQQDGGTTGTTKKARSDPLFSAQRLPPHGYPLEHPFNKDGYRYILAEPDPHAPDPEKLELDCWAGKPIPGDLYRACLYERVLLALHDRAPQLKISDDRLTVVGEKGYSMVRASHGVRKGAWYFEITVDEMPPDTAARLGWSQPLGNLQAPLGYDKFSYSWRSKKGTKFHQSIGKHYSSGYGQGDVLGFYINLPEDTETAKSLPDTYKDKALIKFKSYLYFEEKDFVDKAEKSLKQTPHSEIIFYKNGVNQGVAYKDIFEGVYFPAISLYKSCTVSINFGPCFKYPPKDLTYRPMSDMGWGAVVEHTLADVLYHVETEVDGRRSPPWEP
Sequence of MLL1 complex (Q03164 3745-3969): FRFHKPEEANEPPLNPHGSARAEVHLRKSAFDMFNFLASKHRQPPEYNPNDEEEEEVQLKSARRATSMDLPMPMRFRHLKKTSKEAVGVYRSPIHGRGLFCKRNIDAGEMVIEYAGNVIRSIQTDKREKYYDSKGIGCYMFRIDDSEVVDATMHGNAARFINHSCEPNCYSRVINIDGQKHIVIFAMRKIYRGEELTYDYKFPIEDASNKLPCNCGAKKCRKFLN
Sequence of MLL1 complex (Q15291 whole entry, further chain): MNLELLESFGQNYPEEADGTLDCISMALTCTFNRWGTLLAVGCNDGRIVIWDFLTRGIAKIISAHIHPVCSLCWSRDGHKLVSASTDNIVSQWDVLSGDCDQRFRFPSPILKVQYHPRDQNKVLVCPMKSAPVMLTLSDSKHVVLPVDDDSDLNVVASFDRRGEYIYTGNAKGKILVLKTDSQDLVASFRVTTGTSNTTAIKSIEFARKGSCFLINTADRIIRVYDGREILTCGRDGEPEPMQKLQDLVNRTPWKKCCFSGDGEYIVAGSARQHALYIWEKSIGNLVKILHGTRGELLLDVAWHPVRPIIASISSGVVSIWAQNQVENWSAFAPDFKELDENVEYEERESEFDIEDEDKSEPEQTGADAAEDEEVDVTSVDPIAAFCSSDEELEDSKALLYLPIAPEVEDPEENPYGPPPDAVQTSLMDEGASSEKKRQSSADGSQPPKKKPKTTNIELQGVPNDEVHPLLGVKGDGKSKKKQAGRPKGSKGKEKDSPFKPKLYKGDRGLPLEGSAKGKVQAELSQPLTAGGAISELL
Sequence of EZH2 (PRC2 complex) (Q15910 whole entry, species assumed): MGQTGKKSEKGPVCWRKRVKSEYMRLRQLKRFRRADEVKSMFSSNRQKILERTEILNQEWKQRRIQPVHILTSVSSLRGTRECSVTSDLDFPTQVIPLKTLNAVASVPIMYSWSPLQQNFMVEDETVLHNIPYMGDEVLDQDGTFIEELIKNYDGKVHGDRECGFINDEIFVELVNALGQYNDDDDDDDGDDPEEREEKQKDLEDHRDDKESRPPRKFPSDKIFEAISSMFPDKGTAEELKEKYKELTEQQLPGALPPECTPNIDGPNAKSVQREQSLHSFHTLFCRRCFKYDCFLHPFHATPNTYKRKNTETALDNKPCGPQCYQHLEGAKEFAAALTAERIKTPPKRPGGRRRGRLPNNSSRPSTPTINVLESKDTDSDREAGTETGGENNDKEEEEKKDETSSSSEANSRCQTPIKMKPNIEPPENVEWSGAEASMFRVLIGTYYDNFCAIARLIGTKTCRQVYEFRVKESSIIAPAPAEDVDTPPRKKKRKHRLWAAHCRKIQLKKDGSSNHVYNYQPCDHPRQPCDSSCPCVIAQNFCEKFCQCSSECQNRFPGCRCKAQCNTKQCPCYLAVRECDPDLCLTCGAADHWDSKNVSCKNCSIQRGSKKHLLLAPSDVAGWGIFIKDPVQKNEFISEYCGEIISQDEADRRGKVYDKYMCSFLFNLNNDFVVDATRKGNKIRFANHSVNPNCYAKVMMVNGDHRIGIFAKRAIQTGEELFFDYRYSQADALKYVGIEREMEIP
Sequence of EZH2 (PRC2 complex) (O75530 whole entry partner, species assumed): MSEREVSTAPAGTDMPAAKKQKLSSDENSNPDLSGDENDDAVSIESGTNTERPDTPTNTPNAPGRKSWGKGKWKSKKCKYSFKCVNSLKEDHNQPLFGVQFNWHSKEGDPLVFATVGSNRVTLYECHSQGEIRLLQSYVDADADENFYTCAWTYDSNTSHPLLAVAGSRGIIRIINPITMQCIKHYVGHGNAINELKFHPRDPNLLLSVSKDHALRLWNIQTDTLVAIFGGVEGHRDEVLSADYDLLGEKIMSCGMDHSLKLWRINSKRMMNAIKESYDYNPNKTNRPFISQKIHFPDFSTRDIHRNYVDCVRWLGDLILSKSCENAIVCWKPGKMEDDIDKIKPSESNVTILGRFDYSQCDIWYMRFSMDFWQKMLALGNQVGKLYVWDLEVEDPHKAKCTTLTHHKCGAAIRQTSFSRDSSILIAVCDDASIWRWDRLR
Sequence of EZH2 (PRC2 complex) (Q15022 whole entry partner, species assumed): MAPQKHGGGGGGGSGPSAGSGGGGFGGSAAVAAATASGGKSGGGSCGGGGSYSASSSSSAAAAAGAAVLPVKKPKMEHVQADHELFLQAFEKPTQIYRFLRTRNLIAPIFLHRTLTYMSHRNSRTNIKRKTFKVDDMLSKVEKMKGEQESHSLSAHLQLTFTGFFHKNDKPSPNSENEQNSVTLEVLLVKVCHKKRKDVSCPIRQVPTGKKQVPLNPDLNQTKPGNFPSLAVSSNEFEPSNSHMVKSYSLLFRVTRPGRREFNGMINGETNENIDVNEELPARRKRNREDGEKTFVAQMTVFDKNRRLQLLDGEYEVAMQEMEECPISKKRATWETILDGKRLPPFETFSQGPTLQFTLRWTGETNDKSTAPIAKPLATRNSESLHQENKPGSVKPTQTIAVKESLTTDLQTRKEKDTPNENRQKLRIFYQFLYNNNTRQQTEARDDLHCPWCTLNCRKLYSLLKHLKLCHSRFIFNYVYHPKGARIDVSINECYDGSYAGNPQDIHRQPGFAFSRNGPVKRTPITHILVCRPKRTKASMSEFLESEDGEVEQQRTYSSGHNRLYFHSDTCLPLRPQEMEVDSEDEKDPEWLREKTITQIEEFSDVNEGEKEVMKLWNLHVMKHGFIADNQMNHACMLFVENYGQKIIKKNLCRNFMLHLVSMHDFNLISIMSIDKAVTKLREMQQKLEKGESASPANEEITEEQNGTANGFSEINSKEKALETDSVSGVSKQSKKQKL
Sequence of PRMT3 (O60678 whole entry, species assumed): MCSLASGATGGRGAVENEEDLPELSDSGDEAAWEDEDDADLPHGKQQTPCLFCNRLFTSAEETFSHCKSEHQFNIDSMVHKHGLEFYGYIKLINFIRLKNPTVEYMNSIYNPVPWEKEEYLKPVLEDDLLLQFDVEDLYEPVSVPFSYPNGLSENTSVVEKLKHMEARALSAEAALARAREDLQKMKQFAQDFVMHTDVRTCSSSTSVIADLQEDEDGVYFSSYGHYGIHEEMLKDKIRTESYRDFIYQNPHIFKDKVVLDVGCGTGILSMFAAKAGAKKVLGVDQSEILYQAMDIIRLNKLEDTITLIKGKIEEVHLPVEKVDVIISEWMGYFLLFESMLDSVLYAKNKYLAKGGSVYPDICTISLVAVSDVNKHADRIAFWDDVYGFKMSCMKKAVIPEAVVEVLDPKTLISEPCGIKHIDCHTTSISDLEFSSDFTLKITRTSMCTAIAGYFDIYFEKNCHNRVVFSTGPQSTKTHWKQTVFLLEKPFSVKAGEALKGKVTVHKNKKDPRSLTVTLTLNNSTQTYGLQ

activity against EHMT2/G9a (EHMT2/G9a): inactive
Ki (EHMT2/G9a; G9a, compound 100 nM to 100 μM, SAM = Km): No inhibition
IC50 (PRMT3): 2000 nM
times less active against PRMT3 than DOT1L (PRMT3; IC50 ratio versus DOT1L): about 25
activity against MLL (MLL1 complex): inactive
Ki (MLL1 complex; MLL, compound 100 nM to 100 μM, SAM = Km): No inhibition
activity against SETD8 (SETD8): inactive
Ki (SETD8; SETD8, compound 100 nM to 100 μM, SAM = Km): No inhibition
activity against EZH2 (present in the PRC2 complex) (EZH2 (PRC2 complex)): inactive
Ki (EZH2 (PRC2 complex); PRC2, compound 100 nM to 100 μM, SAM = Km): No inhibition
activity against SUV39H2 (SUV39H2): inactive
Ki (SUV39H2; SUV39H2, compound 100 nM to 100 μM, SAM = Km): No inhibition
activity against SETD7 (SETD7): inactive
Ki (SETD7; SETD7, compound 100 nM to 100 μM, SAM = Km): No inhibition
activity against EHMT1/GLP (EHMT1/GLP): inactive
Ki (EHMT1/GLP; EHMT1, compound 100 nM to 100 μM, SAM = Km): No inhibition
binding to the haspin catalytic domain by differential scanning fluorimetry (haspin catalytic domain): no binding
IC50 (PRMT5-MEP50): 2000 nM
times less active against PRMT5 than DOT1L (PRMT5-MEP50; IC50 ratio versus DOT1L): about 25
SMILES: Nc1ncnc2c1c(Br)cn2[C@@H]1O[C@H](CSCC[C@H](N)C(=O)O)[C@@H](O)[C@H]1O [BrSAH, N7-Bromo-deaza-S-adenosyl-L-homocysteine]
